Results published in ChEMBL document CHEMBL1121404, “Synthesis and study of conformationally defined enantiomers of local anesthetics and conformationally defined enantiomers of fluorescent dyes designed to label electrically excitable membranes” (1980).

Key:
Majidae [1] = assay: The compound was tested for optical responses recorded from spider crab walking leg nerve bundles upon staining.; type: functional
How it was run: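 Nerve bundles stained 30 min in Tris-buffered artificial sea water (pH 8) with 25-50 nM dye, poorly soluble dyes first dissolved in 0.1 mL 95% EtOH per 100 mL; excitation with 365 ± 10 nm light from xenon-mercury lamp; time-averaged fluorescence recorded with extracellular compound action potential; ΔI/I (excitation-linked change over resting intensity); mean ± SE of 2-8 experiments.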

Majidae [2] = assay: The compound was tested for its ability to block the excitability of spider crab walking leg nerve bundles, peak action potential amplitude, recorded by a pair of external Ag-AgCl electrodes.; type: functional
How it was run: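 Libinia emarginata claw/walking-leg nerve bundles; compound applied in external bath at 1 mM for 20 min in physiological saline (416 mM NaCl, 10 mM KCl, 11 mM CaCl2, 55 mM MgCl2, 2.5 mM NaHCO3, pH 8.0); 0.4-ms threshold pulses; 18-20 °C; % decrease in peak compound action potential amplitude via external Ag-AgCl electrodes; mean ± SE of 4-6 experiments.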

Majidae [3] = assay: The compound was tested for its ability to block the excitability of spider crab walking leg nerve bundles, the peak action potential amplitude, upon washing in physiological saline for 20 minutes.; type: functional, organism-based
How it was run: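 Spider crab (Libinia emarginata) nerve bundles exposed to 1 mM compound in bath for 20 min, then washed 20 min in physiological saline (pH 8.0); stimulation with 0.4-ms threshold pulses at 18-20 °C; value is percent recovery of peak compound action potential amplitude relative to control; mean ± SE of 4-6 experiments.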

SMILES | Delta I/I (Majidae [1]) | Decrease (Majidae [2]) [%] | Recovery (Majidae [3]) [%]
CN(C)c1cccc2c(S(=O)(=O)N[C@@H](CO)Cc3ccccc3)cccc12 | 0.00015 | – | –
CN(C)c1cccc2c(S(=O)(=O)N[C@H](CO)Cc3ccccc3)cccc12 | 0.00018 | – | –
C[C@@H](Cc1ccccc1)NS(=O)(=O)c1cccc2c(N(C)C)cccc12 | 7e-05 | – | –
C[C@@H](Cc1ccccc1)NC(=O)c1cccc2c(N(C)C)cccc12 | 0.00038 | – | –
C[C@H](Cc1ccccc1)NS(=O)(=O)c1cccc2c(N(C)C)cccc12 | 8.5e-05 | – | –
C[C@H](Cc1ccc(N)cc1)N(C)C | – | 28 | 100
CN(C)c1cccc2c(C(=O)N[C@@H](CO)Cc3ccccc3)cccc12 | 0.00025 | – | –
C[C@@H](Cc1ccc(N)cc1)N(C)C | – | 33 | 100
C[C@H](Cc1ccc([N+](=O)[O-])cc1)N(C)C | – | 93 | 46
CN(C)c1cccc2c(C(=O)N[C@H](CO)Cc3ccccc3)cccc12 | 0.00024 | – | –
C[C@H](Cc1ccccc1)NC(=O)c1cccc2c(N(C)C)cccc12 | 0.00035 | – | –
C[C@@H](Cc1ccc([N+](=O)[O-])cc1)N(C)C | – | 84 | 35
